Reference: ChEMBL document CHEMBL4513216, “Probing the Open Global Health Chemical Diversity Library for Multistage-Active Starting Points for Next-Generation Antimalarials” (ACS Infect Dis, 2020)

Assay: Toxicity liver stage against HepG2, at 10uM
Assay type: cell-based
Set-up: test concentration 10 uM, cell line HepG2-A16-CD81EGFP
Conditions: human, HepG2-A16-CD81EGFP cells; read-out: INHIBITION
Outline: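 Uninfected HepG2-A16-CD81EGFP cells, 3 × 10^3 per well, 1536-well, plated on prespotted compound at 10 μM final, parasite-free screening media added to match infected plates; puromycin 10 μM positive, DMSO 0.5% negative; run in parallel with 48 h PbLuc assay at 37 °C, 5% CO2; viability by CellTiter-Glo luminescence, normalized to controls.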

c1ccn(Cc2nnc3n2CCCN(c2cnccn2)C3)c1 gave a cytotoxicity at 10 µM of -2.2%.
Work on CCN1CCC2(CC1)CC(NC(=O)c1c[nH]cn1)c1ccccc1O2 (stereo unspecified) yielded a cytotoxicity at 10 µM of -103%.
Work on Cc1cccc(-c2nnn3c2COC(CNS(=O)(=O)C2CC2)C3)c1 (stereo unspecified) yielded a cytotoxicity at 10 µM of -110%.
With CN1CCN(c2ncnc3c2c(C(=O)NC2CC2)c2ccccn23)CC1 the cytotoxicity at 10 µM was 3.34%.
Work on COCCN1C[C@H]2[C@@H](C1)N(C(=O)c1cccs1)CC[C@H]2OC yielded a cytotoxicity at 10 µM of -2.03%.
Molecule CC(C)c1nnsc1CNC(=O)C1CCN(C(=O)C2CCC2)CC1 has a cytotoxicity at 10 µM of -2.75%.
With Cn1ccnc1CN(CCO)C(=O)c1cc2ccccc2o1 the cytotoxicity at 10 µM was 3.42%.
Molecule CNc1ccnc(NCCSc2nccn2C)n1 has a cytotoxicity at 10 µM of -42.6%.
CNc1nc(C(=O)N2CCCC(COc3ccc(F)cc3)C2)cs1 (stereo unspecified) showed a cytotoxicity at 10 µM of 8.35%.
In the case of CCN1CCCC1CN(Cc1cc[nH]n1)CC1CCN(CCOC)CC1 (stereo unspecified), the cytotoxicity at 10 µM is reported as -5.14%.
For CCCc1nnc2sc(C3CCN(C4CCN(C)CC4)CC3)nn12, the cytotoxicity at 10 µM was -10.6%.
COc1cc(C#N)ccc1OC12CCCN(CC1)C2 (stereo unspecified) showed a cytotoxicity at 10 µM of -19.1%.
Molecule Fc1ccc(C(CNc2ccncn2)N2CCCC2)cc1 (stereo unspecified) has a cytotoxicity at 10 µM of 15.9%.
Cc1nc(CCN(C)C(=O)CN2C(=O)OC[C@@H]2c2ccccc2)no1 gave a cytotoxicity at 10 µM of -42.2%.
CC(=O)N1CCN(Cc2c(C)ccc3ccccc23)CC(O)C1 (stereo unspecified) gave a cytotoxicity at 10 µM of 11.8%.
With COCCN(Cc1cccnc1)c1nc(C)nc2oc(C)nc12 the cytotoxicity at 10 µM was -44.1%.
CO[C@H]1C[C@@H](O)C12CCN(CCOc1ccc(Cl)cc1)CC2 showed a cytotoxicity at 10 µM of -9.66%.
Work on N[C@@H]1c2ccccc2C2(CCN(c3cnc4ccccc4n3)CC2)[C@H]1O yielded a cytotoxicity at 10 µM of -2.45%.
With Cc1nc2c(c(N3CCCC(CO)C3)n1)CCN(Cc1ccco1)CC2 (stereo unspecified) the cytotoxicity at 10 µM was -0.044%.
In the case of c1ccc(CN2CCCC(CNc3ncnc4c3CCNCC4)C2)cc1 (stereo unspecified), the cytotoxicity at 10 µM is reported as -9.89%.
Cn1c(N2CCOCC2)nc2cc(C(=O)N3CCC(O)(CO)C3)ccc21 (stereo unspecified) showed a cytotoxicity at 10 µM of -4.62%.
Work on Cc1nc(CN2CC[C@@H]3[C@@H](CCC(=O)N3CCc3c[nH]cn3)C2)co1 yielded a cytotoxicity at 10 µM of 2.62%.
Molecule CCn1cnnc1CN(C)Cc1c[nH]nc1-c1ccc(F)cc1 has a cytotoxicity at 10 µM of -2.59%.
For N#CC1CCCN(C(=O)Cn2ncc(N3CCCC3)cc2=O)C1 (stereo unspecified), the cytotoxicity at 10 µM was -6.36%.
In the case of CC1=CC(C)(C)N(CN2C(=O)c3ccccc3C2=O)c2ccccc21, the cytotoxicity at 10 µM is reported as 5.82%.
CCOc1cccc(CN(Cc2cnn(C)c2)CC(C)C)c1O gave a cytotoxicity at 10 µM of -7%.
In the case of CN(CCCc1nccn1C)C(=O)C1COc2ccccc2C1 (stereo unspecified), the cytotoxicity at 10 µM is reported as -9.1%.
Molecule c1cncc(CN(CCCn2ccnc2)CC2CCOC2)c1 (stereo unspecified) has a cytotoxicity at 10 µM of 1.79%.
Cc1nn(C)c(C)c1C(C(=O)O)N1CC=C(c2ccccc2)CC1 (stereo unspecified) showed a cytotoxicity at 10 µM of -2.11%.
c1cc2ccc(N3CCN(Cc4ccc5c(c4)OCO5)CC3)nc2[nH]1 gave a cytotoxicity at 10 µM of -6.07%.
For CN1N=C(C(=O)N2CCCC(CCc3ccccc3F)C2)CCC1=O (stereo unspecified), the cytotoxicity at 10 µM was -6.67%.
For CN(C(=O)c1cccc(NCC(=O)O)c1)C(C1CC1)C1CC1, the cytotoxicity at 10 µM was 5.01%.
Molecule c1coc(CN2CCn3c(nc4ccccc43)C2)c1 has a cytotoxicity at 10 µM of 21.8%.
Cn1ncc2c(NCCCOc3cccnc3)nc(C3CCCC3)nc21 gave a cytotoxicity at 10 µM of 2.94%.
For CN1CCN(c2cc(CCNC(=O)C3CCC3)nc(C3CC3)n2)CC1, the cytotoxicity at 10 µM was 0.462%.
Work on Cc1ncncc1C(=O)Nc1cnn(CC(=O)NC2CCCC2)c1 yielded a cytotoxicity at 10 µM of 4.88%.
In the case of Cc1cncc(C(=O)NCCSCc2cccs2)c1, the cytotoxicity at 10 µM is reported as -6.48%.
Molecule Cc1cc(C)n(CC2CCCN2CCc2ccccn2)n1 (stereo unspecified) has a cytotoxicity at 10 µM of -8.01%.
Molecule C=C(C)COCCNC(=O)C1CCCN1C(C)=O (stereo unspecified) has a cytotoxicity at 10 µM of -10.7%.
In the case of Cc1nc(CN(C)C2CCN(Cc3sc(C)nc3C)C2)no1 (stereo unspecified), the cytotoxicity at 10 µM is reported as -8.99%.
In the case of CNS(=O)(=O)c1ccc(C(=O)N2CCCC2Cc2ccccc2)o1 (stereo unspecified), the cytotoxicity at 10 µM is reported as -8.53%.
With CCOCCN1CCN(Cc2cccc(C(=O)N(C)C)c2)CC1 the cytotoxicity at 10 µM was -13.5%.
For CC(C)(NCC(=O)NCCC#N)c1ccc2c(c1)OCCO2, the cytotoxicity at 10 µM was -4.03%.
In the case of CC(NC(=O)N(C)Cc1ccsc1)c1ccc2c(c1)OCO2 (stereo unspecified), the cytotoxicity at 10 µM is reported as -10.6%.
For CN(C)c1ccc(CCNC(=O)NCc2ccc(N(C)C)nc2)cc1, the cytotoxicity at 10 µM was -11.2%.
In the case of CCOc1ncccc1NC(=O)NC1CCN(S(C)(=O)=O)CC1, the cytotoxicity at 10 µM is reported as -7.96%.
For Cn1c(CN2CCOC(c3nc(C(C)(C)C)n[nH]3)C2)nnc1C1CC1 (stereo unspecified), the cytotoxicity at 10 µM was 5.37%.
Work on Cc1ncc(CN2CCCC2)c2cc(C(=O)c3ccc(Br)cc3)oc12 yielded a cytotoxicity at 10 µM of 1.46%.
Cc1cc(CN2C[C@H](OCC3CCOCC3)[C@H]3COC[C@H]32)oc1C showed a cytotoxicity at 10 µM of 6.88%.
For c1cnc(N2CCOCC3(C2)CN(c2nccs2)CCO3)nc1 (stereo unspecified), the cytotoxicity at 10 µM was -104%.
Cn1cc(CNC2CC3(CCN(S(C)(=O)=O)CC3)c3ccccc32)cn1 (stereo unspecified) showed a cytotoxicity at 10 µM of -110%.
Work on Cc1ccc(C(=O)N2CCc3c(CN4CCCC4)nn(C)c3C2)cc1C yielded a cytotoxicity at 10 µM of -4.86%.
In the case of CCc1ccc(CN2CC[C@@H]3NC(=O)CC[C@@H]32)o1, the cytotoxicity at 10 µM is reported as 3.06%.
With c1ccc(N2CCCC3(CCN(Cc4cccs4)C3)C2)nc1 (stereo unspecified) the cytotoxicity at 10 µM was 12.7%.
CCCn1cc2nc(N3CCCC3)[nH]cc-2c1=O showed a cytotoxicity at 10 µM of 2.13%.
CC(C)c1nnc(N2C[C@H]3CC[C@@H](C2)N(CC2CCC2)C3)s1 gave a cytotoxicity at 10 µM of -7.38%.
